From ChEMBL document CHEMBL1148781, “Phenylimidazole derivatives of 4-pyridone as dual inhibitors of bacterial enoyl-acyl carrier protein reductases FabI and FabK” (J Med Chem, 2007) come the findings set out here.

Molecules are shown by their SMILES. In brackets after ≈: the same amount, converted by molar mass.

Experiment [1] is described as follows: Inhibition of Escherichia coli FabI. Summed up:
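His-tagged E. coli FabI (gene from E. coli DH5α, expressed in E. coli TOP10 with arabinose induction, Ni-NTA purified) at 50 µg/mL in 100 mM sodium phosphate pH 7.4 with 0.25 mM crotonoyl-CoA and 0.4 mM NADH. Reaction started by enzyme addition; NADH consumption followed at 340 nm for 10 min at room temperature; IC50 = concentration halving activity.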

Experiment [2] concerns the target T1, Enoyl-(Acyl-carrier-protein) reductase (Streptococcus pneumoniae, UniProt Q9FBC5).
T1 sequence (Q9FBC5 whole entry): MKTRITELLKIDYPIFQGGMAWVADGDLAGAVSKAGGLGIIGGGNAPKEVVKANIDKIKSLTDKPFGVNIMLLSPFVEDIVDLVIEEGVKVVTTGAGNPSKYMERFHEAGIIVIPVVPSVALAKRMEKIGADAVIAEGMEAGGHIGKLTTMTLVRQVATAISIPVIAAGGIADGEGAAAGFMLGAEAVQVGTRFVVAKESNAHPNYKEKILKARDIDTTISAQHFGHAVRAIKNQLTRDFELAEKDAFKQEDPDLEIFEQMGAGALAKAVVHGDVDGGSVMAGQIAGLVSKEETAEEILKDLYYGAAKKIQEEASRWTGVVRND
Briefly: Inhibition of Streptococcus pneumoniae FabK. The essentials: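 C-terminal His-tagged FabK from S. pneumoniae R6, expressed in E. coli BL21(DE3) with 1 mM IPTG, Ni-NTA purified, used at 2 µg/mL. Buffer 100 mM MES pH 7.0, 100 mM NH4Cl, 0.2 mM crotonoyl-CoA, 0.4 mM NADH; enzyme-initiated. Absorbance at 340 nm read for 10 min at room temperature; IC50 = concentration giving 50% activity reduction.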

The next experiment deals with Streptococcus pneumoniae. Briefly: Antibacterial activity against Streptococcus pneumoniae KU197. Type of experiment: functional. The essentials:
(§1)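 Broth microdilution per NCCLS M7-A6; MIC taken as lowest concentration preventing visible growth. Strains: S. aureus ATCC29213 and S. pneumoniae KU197 (PRSP).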

Another experiment has as its system Staphylococcus aureus. Briefly: Antibacterial activity against Staphylococcus aureus ATCC 29213. Format: functional. The essentials:
as §1

A further experiment has as its system K562. Briefly: Cytotoxicity against human K562 cells. Format: functional, cell-based.

As for `Cc1c(Cc2c(Cl)cccc2Cl)c(=O)ccn1CCc1ccc(-c2c[nH]c(CNC(=O)Nc3ncc(S(C)(=O)=O)s3)n2)cc1`, the 50% inhibitory concentration (IC50) in experiment [1] is 310 nM; in experiment [2] it was 9.4 nM; in the experiment on K562, > 69000 nM. Moreover, the results for the MIC with Streptococcus pneumoniae and against Staphylococcus aureus were 1 µg/mL (≈ 1.49 µM) and > 32 µg/mL, respectively.
Turning to `O=C([O-])COc1ccc(-c2cnc(CNC(=O)Nc3ncc(Sc4ccccn4)s3)[nH]2)cc1.[Na+]`, the IC50 in experiment [1] is > 32000 nM; in experiment [2] it was 34 nM. In addition, the minimal inhibitory concentration (MIC) in the experiment with Streptococcus pneumoniae is > 32 µg/mL.
`Cc1c(Cc2c(Cl)cccc2Cl)c(=O)ccn1Cc1ccc(-c2c[nH]c(CNC(=O)Nc3ncc(Br)s3)n2)cc1`: the results for the IC50 (in experiment [1]; in experiment [2]; in the experiment with K562) were 820 nM, 11000 nM and > 69000 nM, respectively. Also, the MIC against Streptococcus pneumoniae and in the experiment with Staphylococcus aureus was > 32 µg/mL each time.
Turning to `Cc1c(Cc2c(Cl)cccc2Cl)c(=O)ccn1C/C=C/c1ccc(-c2c[nH]c(CNC(=O)Nc3ncc(Br)s3)n2)cc1`, the figures for the IC50 (in experiment [1]; in experiment [2]; in the experiment on K562) were 290 nM, 9000 nM and > 69000 nM, respectively. Further, the MIC in the experiment on Streptococcus pneumoniae and against Staphylococcus aureus was > 32 µg/mL in each case.
As to `Cc1c(Cc2c(Cl)cccc2Cl)c(=O)ccn1CCc1ccc(-c2c[nH]c(CNC(=O)Nc3ncc[nH]3)n2)cc1`, the IC50 was 930 nM in experiment [1], > 32000 nM in experiment [2] and > 69000 nM in the experiment on K562. Also, the MIC with Streptococcus pneumoniae and against Staphylococcus aureus was > 32 µg/mL throughout.
Take `O=C(NCc1ncc(-c2ccccc2)[nH]1)Nc1ncc(Sc2ccccn2)s1`: the IC50 in experiment [1] is > 32000 nM; in experiment [2], 42 nM. The compound further displayed a minimal inhibitory concentration (MIC) in the experiment on Streptococcus pneumoniae of 2 µg/mL (≈ 4.9 µM).
`O=C(NCc1ncc(-c2ccc(Br)cc2)[nH]1)Nc1ncc(Sc2ccccn2)s1`: the IC50 in experiment [1] was > 32000 nM; in experiment [2] it was 2.4 nM. This compound also returned a minimal inhibitory concentration (MIC) with Streptococcus pneumoniae of 0.25 µg/mL (≈ 0.513 µM).
Consider `Cc1c(Cc2c(Cl)cccc2Cl)c(=O)ccn1CCc1ccc(-c2c[nH]c(CNC(=O)Nc3ncc(Sc4ccccn4)s3)n2)cc1`, for which the IC50 in experiment [1] was 560 nM; in experiment [2], 16 nM; in the experiment with K562, > 69000 nM. In addition, the MIC is 2 µg/mL (≈ 2.85 µM) with Streptococcus pneumoniae and > 32 µg/mL against Staphylococcus aureus.
Consider `CS(=O)(=O)c1ccc2nc(NC(=O)NCc3nc(-c4ccccc4)c[nH]3)sc2c1`, for which the 50% inhibitory concentration (IC50) in experiment [1] is > 32000 nM. The MIC in the experiment on Staphylococcus aureus is > 64 µg/mL.
`Cn1cc(CNC(=O)/C=C/c2cnc3c(c2)CCC(=O)N3)c2ccccc21`: the figures for the half-inhibitory concentration (IC50) in experiment [1] and in experiment [2] were 200 nM and > 32000 nM, respectively. Further, the results for the MIC against Streptococcus pneumoniae and in the experiment on Staphylococcus aureus were > 32 µg/mL and 0.063 µg/mL (≈ 0.175 µM), respectively.
Take `Cc1c(Cc2c(Cl)cccc2Cl)c(=O)ccn1CCc1ccc(-c2c[nH]c(CNC(=O)Nc3nc4ccc(S(C)(=O)=O)cc4s3)n2)cc1`: the IC50 was 380 nM in experiment [1], 4.5 nM in experiment [2] and > 69000 nM in the experiment on K562. Besides, the figures for the MIC against Streptococcus pneumoniae and in the experiment on Staphylococcus aureus were 0.5 µg/mL (≈ 0.693 µM) and > 32 µg/mL, respectively.
For `Cc1c(Cc2c(Cl)cccc2Cl)c(=O)ccn1CCCc1ccc(-c2c[nH]c(CNC(=O)Nc3ncc(Br)s3)n2)cc1` the same measures were 340 nM, 6600 nM, > 69000 nM, > 32 µg/mL and > 32 µg/mL.
For `O=C(NCc1ncc(-c2cccc(Br)c2)[nH]1)Nc1ncc(Sc2ccccn2)s1`, the results for the IC50 in experiment [1] and in experiment [2] were > 32000 nM and 5.3 nM, respectively. This compound had an MIC in the experiment with Streptococcus pneumoniae of 16 µg/mL (≈ 32.8 µM).
For the compound `Cc1c(Cc2c(Cl)cccc2Cl)c(=O)ccn1CCc1ccc(-c2c[nH]c(CNC(=O)Nc3ncc(Br)s3)n2)cc1`, the results for the IC50 (in experiment [1]; in experiment [2]; with K562) were 570 nM, 29 nM and > 69000 nM, respectively. Moreover, the figures for the MIC in the experiment with Streptococcus pneumoniae and in the experiment with Staphylococcus aureus were 8 µg/mL (≈ 11.9 µM) and > 32 µg/mL, respectively.
On to `Cc1c(Cc2c(Cl)cccc2Cl)c(=O)ccn1/C=C/c1ccc(-c2c[nH]c(CNC(=O)Nc3ncc(Br)s3)n2)cc1`, for which the IC50 is > 32000 nM in experiment [1], > 30000 nM in experiment [2] and > 69000 nM in the experiment on K562.
As for `Oc1cc(Cl)ccc1Oc1ccc(Cl)cc1Cl` [TRICLOSAN], the results for the IC50 in experiment [1] and in experiment [2] were 900 nM and > 32000 nM, respectively. Further, the minimum inhibitory concentration (MIC) with Staphylococcus aureus was 0.063 µg/mL (≈ 0.218 µM).

For orientation: IC50 means the point on the concentration scale where inhibition reaches its midpoint. Higher therefore signals weaker potency. As a reminder, the MIC is the lowest concentration that inhibits growth of the organism. A low value points to a more susceptible organism.
